Screening data from PubChem.
hERG protect – compounds protecting human hERG from proarrhythmic drug block; CHO-hERG, FluxOR thallium flux, dofetilide IC70 present; activation (rescue from dofetilide block), less the hit threshold, % at 10 µM; AID 1511; actives 0.51% (n = 310,000); Q12809;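 active means activation above the mean of controls blocked by dofetilide plus 5 SD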;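 further: thallium influx through hERG after potassium depolarization seen as dye fluorescence rise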
KCNQ1 block – inhibitors of human KCNQ1 potassium channel. CHO-K1 KCNQ1, FluxOR thallium flux fluorescence; hits give high values. B-score at 10 µM. actives 1.3% (n = 310,000). P51787;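 active means compounds whose thallium flux B-score, printed positive for inhibition, exceeds three library SD while starting fluorescence stays within three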;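 further: channel opened by potassium depolarization with thallium stimulus after 20 min compound exposure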
Mot1-301 SUMO – inhibitors of SUMOylation pathway: yeast Mot1-301 growth rescue. S. cerevisiae Mot1-301 growth rescue, ATP luminescence, 38.5C; percent above DMSO median, 100 means doubled. growth rescue, % at 18.8 µM. actives 1% (n = 320,000);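 active means every valid replicate shows activation above 250% relative to neutral control wells; inactive means the rest, any valid replicate at or below 250%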
KCNQ1 pot – potentiators or activators of human KCNQ1 potassium channel. actives 0.35% (n = 310,000). AID 2648. P51787. CHO-K1 KCNQ1, thallium flux FluxOR fluorescence; hits give high values. B-score at 10 µM;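 active means fluorescence ratio B-score, a plate-corrected score, at least three library SD, with initial intensity B-score within 5 SD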
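assay system = KCNQ1-transfected CHO-K1 cells | medium = assay buffer with matched DMSO | probe or stimulus = depolarizing K+/Tl+ stimulus, K2SO4 and Tl2SO4 each 12.5 mM in 5x stock | dosing = single dose | incubation = dye 90 min, compound 20 min, room temperature | detection = kinetic FluxOR fluorescence, 10 s baseline plus 110 s post-stimulus | evaluation = ratio B score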
AI-2 QS mod – Vibrio harveyi AI-2 quorum sensing modulation; Vibrio harveyi JMH597 AI-2 luminescence/OD600 ratio, 9 h; hits give low values; strain lacks LuxN and CqsS sensors; 0 = neutral-control median; activity change, % at 7.5 µM; actives 0.4% (n = 300,000); AID 2094; in the data active means activity change below about -75%, passing the limit was not always enough;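 further: luminescence divided by OD600 gain over 9 h not by final OD600 alone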
Cl transport mod – modulators of human KCC2 chloride dependent transport | AID 1456 | KCC2 cells, thallium flux FluoZin-2 fluorescence | actives 2.2% (n = 190,000) | Q9H2X9 | B-score of Tl+ flux slope (higher = more flux/activation; lower = inhibition) at 10 µM;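 active means thallium flux slope and its plate-corrected score both differing from the plate sample mean at a set confidence after two filtering rounds, in either direction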;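 further: slope of fluorescence scaled to starting intensity during 10 to 20 s after thallium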
Hits are given with their value; . = inactive; / = not tested or not shown. A selection: hits, their analogues and other compounds. The true share with any hit is near 4.2%.

SMILES	hERG protect	KCNQ1 block	Mot1-301 SUMO	KCNQ1 pot	AI-2 QS mod	Cl transport mod
Nc1nc(CCl)nc(Nc2ccc3ccccc3c2)n1	.	.	/	13	.	.
CCOC(=O)C1(Cc2cccc(OC)c2)CCN(C/C=C/c2ccc(OC)cc2)CC1	.	7	.	.	.	.
COc1ccccc1Nc1ncc(-c2cccs2)s1	.	.	.	.	.	3.1
O=C(C[n+]1ccccc1)N/N=C/c1ccc(Cl)c(Cl)c1	5.2	.	.	.	.	/
C=CCN(C(=O)c1csnn1)C(C(=O)NC1CCCC1)c1ccccc1F (stereo not drawn)	.	.	.	.	.	/
Cc1cc(NS(=O)(=O)c2ccc(NC(=O)c3cnc(Cl)c(Cl)c3)cc2)nc(C)n1	/	/	.	/	/	/
CC1CN(C(=O)COc2ccc3c(-c4ccccc4)cc(=O)oc3c2)CC(C)O1 (stereo not drawn)	/	/	.	/	/	/
Cc1ccccc1NC1(C#N)C(=O)Nc2ccccc21 (stereo not drawn)	.	.	348	.	.	.
COc1ccc(NCc2nnc(SCC(=O)Nc3nc(-c4ccccc4)cs3)n2-c2ccccc2)cc1	.	.	.	.	.	.
COCCCn1c(=O)c2sccc2n(Cc2cc(C(=O)OC)ccc2OC)c1=O	.	.	.	.	.	/
CC(CCc1ccccc1)NC(=O)C(Cc1ccccc1)NC(N)=O (stereo not drawn)	.	.	.	.	.	/
Cc1[nH]n(-c2ccccc2)c(=O)c1N=Nc1ccc(C(=O)O)cc1	.	.	.	.	.	/
O=C(CSc1nnc(Nc2ccccc2)s1)NN1C(=O)NC2(CCCCC2)C1=O	.	.	.	.	.	.
O=[N+]([O-])c1cc(Cl)cc(/C=N/NC(=S)Nc2ccc(S(=O)(=O)N3CCOCC3)cc2)c1O	.	8	.	.	.	.
O=C(Nc1cccc(N=Cc2cc(Cl)cc(Br)c2O)c1)c1ccco1	.	.	.	17	.	.
CCCCCCOc1ccc(NC(=O)CC2C(=O)N(CC)C(=S)N2Cc2ccco2)cc1 (stereo not drawn)	.	9	.	.	.	.
Cc1c(C(=O)N2CCN(Cc3ccc4c(c3)OCO4)CC2)sc2ncnc(N3CCN(c4ccccc4)CC3)c12	.	7	.	.	/	/
CCOc1ccc(NC(=O)CN(C)C(=O)c2c(-c3c(F)cccc3Cl)noc2C)cc1OCC	.	.	.	8	.	/
CCOc1ccc(N=C2NC(=O)CS2)cc1	.	.	.	.	.	/
Cc1ccc(S(=O)(=O)N2CCOCC2)cc1NC(=O)COc1ccccc1Cc1ccccc1	/	/	.	/	/	/
CCCCc1nnc(NC(=O)CSCc2cc(=O)n3cc(C)sc3n2)s1	.	.	.	.	.	/
S=c1nc(-c2ccc(Br)cc2)oc2c1CCCC2	14	.	.	.	.	83
c1ccc(OCc2noc(CN3CCC(C4CCCCC4)C3)n2)cc1 (stereo not drawn)	.	.	.	.	.	.
CCc1ccc(C2C(C#N)=C(N)SC(N)=C2C#N)cc1	.	.	.	.	.	7.9
O=[N+]([O-])c1cc(Cl)cc(/C=N/Nc2nc3ccccc3s2)c1O	.	6	.	.	.	/
SMILES	hERG protect	KCNQ1 block	Mot1-301 SUMO	KCNQ1 pot	AI-2 QS mod	Cl transport mod
CC1=N/C(=C\c2ccc([N+](=O)[O-])cc2)C(=O)N1c1ccc(F)cc1F	.	.	.	.	.	/
O=C(Nc1ccc2oc(=O)ccc2c1)c1cccnc1Cl	.	.	.	.	.	.
CC(Oc1ccc(Br)cc1Br)C(=O)Nc1cccnc1 (stereo not drawn)	12.0	.	.	.	.	/
CCOc1ccc(NC(=O)CN(C)C(=O)c2c(C)nn(-c3ccc(F)cc3)c2Cl)cc1OCC	.	.	.	.	.	/
Cc1cccc(NC(=O)c2ccc([N+](=O)[O-])o2)c1C	.	.	.	.	.	.
CC1(C)Cc2c(C#N)c(NCC3CCCO3)nc(-c3ccco3)c2CO1 (stereo not drawn)	.	.	.	.	.	.
NCCCCc1cn(CC(=O)N2CCNCC2)nn1	.	.	.	.	.	.
Cc1ccc(CN2CCSc3ccc(C(=O)NC4CCCC4)cc32)cc1	.	.	.	.	.	/
Cc1ccc(-c2csc3nc[nH]c(=S)c23)cc1	53	.	.	26	.	50
Cc1cc2c(cc3c(=O)n(CC(=O)NCCCN4CC(C)CC(C)C4)ncn32)s1 (stereo not drawn)	.	.	.	.	.	/
O=C(CNc1cccc(Cl)c1)NNC(=S)NCc1ccccc1	.	.	.	.	.	/
